Sampled rows, rich in hits. Any-hit rate of the full collection: about 3.5%.
Pf gametocyte = inhibitors of late stage P. falciparum gametocyte viability; P. falciparum stage V gametocytes, ATP luminescence, 24 h; inhibition, % at 10.9 µM; 150,000 compounds, 0.065% hits; AID 743093;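 active = inhibition above the mean plus 3 SD of compounds within the control limits, set per campaign, cut at about 38% in these data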;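 note: 0% = DMSO wells and 100% = medium only without gametocytes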
NF-kB neuron act = raises NF-kB expression in human neuronal cells | NF-kB reporter expression; active compounds read high | fold change at 12.5 µM | 190,000 compounds, 1.6% hits | AID 1239; in the data active = fold change above about 3.3
APP 5'UTR act = APP 5'UTR luciferase reporter activation; SH-SY5Y APP 5'UTR luciferase reporter, luminescence; zero percent = DMSO vehicle wells; activation, % at 2 µM; 190,000 compounds, 1% hits;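 active = activation above a set limit, based on mean plus 3 SD of controls, cut at about 140% in these data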
FLuc inh counter = inhibits firefly luciferase, flagging false hits in luciferase inhibition screens | inhibition, % at 10 µM | AID 1006 | ATPLite firefly luciferase biochemical luminescence, 10 min | P08659 | 200,000 compounds, 1.5% hits;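 active = inhibition above about 50% when tested at 10 µM, limit read from the data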
Target sequence (P08659 whole entry, looked up): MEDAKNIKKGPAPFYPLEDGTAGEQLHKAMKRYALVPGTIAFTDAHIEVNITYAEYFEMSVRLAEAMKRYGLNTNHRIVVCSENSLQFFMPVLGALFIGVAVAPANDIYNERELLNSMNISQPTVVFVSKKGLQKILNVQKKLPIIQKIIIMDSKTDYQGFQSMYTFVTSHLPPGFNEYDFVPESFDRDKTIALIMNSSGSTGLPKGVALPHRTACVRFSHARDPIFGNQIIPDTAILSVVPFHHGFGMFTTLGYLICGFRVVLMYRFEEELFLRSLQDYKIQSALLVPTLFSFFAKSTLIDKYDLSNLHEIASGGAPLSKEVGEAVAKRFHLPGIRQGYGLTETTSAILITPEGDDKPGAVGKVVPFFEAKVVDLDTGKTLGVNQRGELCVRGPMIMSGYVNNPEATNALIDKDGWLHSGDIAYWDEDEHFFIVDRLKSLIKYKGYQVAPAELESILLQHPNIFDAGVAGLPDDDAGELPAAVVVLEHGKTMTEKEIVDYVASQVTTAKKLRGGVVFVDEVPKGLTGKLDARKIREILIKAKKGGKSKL
FLuc act counter = firefly luciferase counter-screen for stimulation assays; P08659; 200,000 tested, under 10 active; ATPlite luciferase biochemical, luminescence, 10 min; 0 = ATP-free wells, 1 = DMSO control; activation factor at 10 µM;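 active = luciferase activation factor, scaled between plate controls, of at least 2 with compound at 10 µM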
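Assay system: Luciferase/luciferin detection reagent, cell-free biochemical luciferase assay / Also added: ATP substrate / Schedule: 10 min at ambient temperature / Measured by: luminescence measurement of luciferase light output / Benchmarks: low control with PBS replacing ATP, high control enzyme plus ATP without compound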
STAT1 activator = activators of IFN-gamma induced STAT1 signaling | NIH 3T3 STAT1-luciferase reporter, luminescence; 100% = IFN-gamma alone, no compound | activation (% of control), % at 5.5 µM | 200,000 compounds, 2.6% hits | AID 932;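 active = activation above the screen-wide mean activation plus 3 SD, cut at about 130% in these data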;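 note: raw ratio to IFN-gamma control signal so 100% means no change and 0% no light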
* = called active by the depositor.

COc1ccc(C(=O)NCc2nnc(SCC(=O)N3CCC(C)CC3)o2)cc1 was read as NF-kB neuron act 1.2, APP 5'UTR act 12, FLuc inh counter 2, FLuc act counter 1 and STAT1 activator 95.
For O=C(O)c1ccc(Nc2cnc3ccccc3n2)cc1 the results were Pf gametocyte 10, NF-kB neuron act 1.9, APP 5'UTR act 5, FLuc inh counter 4, FLuc act counter 1 and STAT1 activator 131*.
CCc1ccc2nc3sc(C(=O)O)cc3cc2c1 was read as Pf gametocyte 14, NF-kB neuron act 1.8, APP 5'UTR act 13, FLuc inh counter 68*, FLuc act counter 0.3 and STAT1 activator 118.
Cc1ccc(-c2nc(-c3ccccc3)no2)c(Cl)c1 was read as NF-kB neuron act 1.6, APP 5'UTR act 166*, FLuc inh counter 95*, FLuc act counter 0.1 and STAT1 activator 38.
Screening COc1cccc(/C=N/NC(=O)CN2CC(c3ccccc3)CC2=O)c1O (centres undefined) returned NF-kB neuron act 1.3, APP 5'UTR act -24, FLuc inh counter 24, FLuc act counter 0.8 and STAT1 activator 99.
`O=C(Nc1ccc2c(c1)OCO2)c1ccncc1` gave Pf gametocyte -4, NF-kB neuron act 1.5, APP 5'UTR act 11, FLuc inh counter 1, FLuc act counter 1 and STAT1 activator 106.
Screening C=CCSc1n[nH]c(-c2ccc(OC)cc2)n1 returned Pf gametocyte -10, NF-kB neuron act 2.6, APP 5'UTR act 56, FLuc inh counter 20, FLuc act counter 0.8 and STAT1 activator 140*.
For Cc1cccc(C)c1NC(=O)c1ccc(-c2ccc(Cl)cc2Cl)o1 the results were NF-kB neuron act 0.88, APP 5'UTR act 4, FLuc inh counter -8, FLuc act counter 1.1 and STAT1 activator 85.
`Cc1ccc(C(=O)Oc2ccc(N3C(=O)CCC3=O)c(C)c2)cc1` gave Pf gametocyte -21, NF-kB neuron act 1.1, APP 5'UTR act 2, FLuc inh counter 54*, FLuc act counter 0.5 and STAT1 activator 111.
`COc1cccc(C(=O)O/N=C(\N)c2ccncc2)c1` gave NF-kB neuron act 2.5, APP 5'UTR act 106, FLuc inh counter 89*, FLuc act counter 0.1 and STAT1 activator 139*.
For COC(=O)c1ccc2nc(NC(=O)C(C)C)sc2c1 the results were Pf gametocyte -8, NF-kB neuron act 6*, APP 5'UTR act 96, FLuc inh counter 60*, FLuc act counter 0.4 and STAT1 activator 134*.
`COc1ccccc1Nc1nnc(SCC2CCCCO2)s1` (centres undefined) gave NF-kB neuron act 5.2*, APP 5'UTR act 176*, FLuc inh counter 86*, FLuc act counter 0.1 and STAT1 activator 87.
For N/C(=N\OC(=O)CC1CCCCC1)c1cccnc1 the results were Pf gametocyte 3, NF-kB neuron act 1.6, APP 5'UTR act 9, FLuc inh counter 65*, FLuc act counter 0.4 and STAT1 activator 113.
Clc1ccc(OC2CCN(Cc3nc(CC4CC4)no3)CC2)cc1 was read as NF-kB neuron act 1.1, APP 5'UTR act 8, FLuc inh counter -8, FLuc act counter 1.1 and STAT1 activator 95.
Screening N#Cc1ccc(NCC(=O)Nc2ccc3c(c2)OCCO3)cc1 returned Pf gametocyte -13, NF-kB neuron act 1.1, APP 5'UTR act -1, FLuc inh counter 10, FLuc act counter 0.9 and STAT1 activator 121.
`CC(C)(C)C(=O)CNS(=O)(=O)c1ccc(S(=O)(=O)NC2CC2)cc1` gave Pf gametocyte 11.
Nc1ncc(-n2cncn2)c(-c2ccc(Cl)cc2)n1 was read as Pf gametocyte 14, NF-kB neuron act 1.4, APP 5'UTR act 19, FLuc inh counter -6, FLuc act counter 1.1 and STAT1 activator 99.
CNc1ncc(C(=O)c2ccccc2)s1 was read as Pf gametocyte 3, NF-kB neuron act 1.8, APP 5'UTR act 26, FLuc inh counter -1, FLuc act counter 1 and STAT1 activator 114.
Screening O=C(Nc1cc2c(cc1Br)OCCCO2)c1ccccc1 returned Pf gametocyte 3, NF-kB neuron act 3.1, APP 5'UTR act 114, FLuc inh counter 12, FLuc act counter 0.9 and STAT1 activator 146*.
COc1ccc(/C=C/C(=O)Nc2cc(C)on2)cc1 was read as Pf gametocyte -13, NF-kB neuron act 1.2, APP 5'UTR act 40, FLuc inh counter 11, FLuc act counter 0.9 and STAT1 activator 128.
For Cn1ccnc1SCc1cn2ccccc2n1 the results were NF-kB neuron act 1.7, APP 5'UTR act 242*, FLuc inh counter 2, FLuc act counter 1 and STAT1 activator 144*.
`CC(C)C[C@H](NC(=O)Nc1ccc2c(c1)OCCO2)C(=O)O` gave Pf gametocyte 7.
